ChEMBL document CHEMBL1795212, “Synthesis and in vitro antimalarial activity of tetraoxane-amine/amide conjugates” (Eur J Med Chem, 2011)

Legend:
[1] = Selectivity index, IC50 for african green monkey Vero cells to IC50 for Plasmodium falciparum D6; type: functional
Summary of the method: (§1)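 Selectivity index is the cytotoxicity IC50 in Vero cells divided by the antimalarial IC50 against the stated P. falciparum clone (D6 or W2).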

Plasmodium falciparum [2] = assay: Antimalarial activity against Plasmodium falciparum W2 assessed as plasmodial LDH activity after 72 hrs; type: functional, organism-based
Summary of the method: (§2)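 P. falciparum D6 (chloroquine-sensitive) and W2 (chloroquine-resistant) clones screened in vitro alongside Vero cytotoxicity, up to a highest concentration of 12.5; IC50 determined.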

Vero = assay: Cytotoxicity against african green monkey Vero cells at 12.5 uM; type: cell-based; details: chlorocebus sabaeus
Summary of the method: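 Mammalian kidney Vero cells screened in vitro for cytotoxicity, in parallel with the antimalarial screen, up to a highest concentration of 12.5.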

Plasmodium falciparum [3] = assay: Antimalarial activity against Plasmodium falciparum D6 assessed as plasmodial LDH activity after 72 hrs; type: functional, organism-based; summary of the method: as §2
[4] = Selectivity index, IC50 for african green monkey Vero cells to IC50 for Plasmodium falciparum W2; type: functional; summary of the method: as §1
[5] = Plasmodium falciparum, W2, 72 h, read-out: IC50
[6] = Plasmodium falciparum, D6, 72 h, read-out: IC50

| Structure (SMILES) | Ratio IC50 [1] | IC50 (Plasmodium falciparum [2]; [5]) | Activity (Vero) | IC50 (Plasmodium falciparum [3]; [6]) | Ratio IC50 [4] | IC50 (Plasmodium falciparum [2]) | IC50 (Plasmodium falciparum [3]) |
| --- | --- | --- | --- | --- | --- | --- | --- |
| Cc1ccc(C2OOC(c3ccc(C(=O)NCCc4ccccc4)cc3)OO2)cc1 (stereo not given) | >4.3 | 2.09 µM | Non-toxic | 2.71 µM | >5.6 |  |  |
| Cc1ccc(C2OOC(c3ccc(/C=N\c4ccccc4)cc3)OO2)cc1 (stereo not given) | >1.7 | 5.53 µM | Non-toxic | 7.74 µM | >2.4 |  |  |
| Cc1ccc(C2OOC(c3ccc(CNCc4ccccc4)cc3)OO2)cc1 (stereo not given) | >3.7 | 3.44 µM | Non-toxic | 3.44 µM | >3.7 |  |  |
| Cc1ccc(C2OOC(c3ccc(C(=O)NCCNc4ccnc5cc(Cl)ccc45)cc3)OO2)cc1 (stereo not given) | >8.5 | 1.5 µM | Non-toxic | 1.1 µM | >6.3 |  |  |
| CCc1ccc(C2OOC(c3ccc(C(=O)NCCO)cc3)OO2)cc1 (stereo not given) | >2 | 7.51 µM | Non-toxic | 6.67 µM | >1.8 |  |  |
| Cc1ccc(C2OOC(c3ccc(CO)cc3)OO2)cc1 (stereo not given) | >9 | 2.42 µM | Non-toxic | 1.83 µM | >6.8 |  |  |
| Cc1ccc(C2OOC(c3ccc(/C=N/Cc4ccccc4)cc3)OO2)cc1 (stereo not given) | >2.6 | 6.4 µM | Non-toxic | 4.8 µM | >2 |  |  |
| O=Cc1ccc(C2OOC(c3ccccc3)OO2)cc1 (stereo not given) | >1.3 | > 17.5 µM | Non-toxic | 13.2 µM | >1 |  |  |
| CCc1ccc(C2OOC(c3ccc(CO)cc3)OO2)cc1 (stereo not given) | 9.9 | 1.09 µM | Non-toxic | 1.58 µM | 14.4 |  |  |
| Cc1ccc(C2OOC(c3ccc(/C=N\c4ccccc4S)cc3)OO2)cc1 (stereo not given) | >1.8 | 5.08 µM | Non-toxic | 6.86 µM | >2.4 |  |  |
| Cc1cccc(C2OOC(c3ccc(CO)cc3)OO2)c1 (stereo not given) | >12.9 | 1.38 µM | Non-toxic | 1.28 µM | >11.9 |  |  |
| CCCCNC(=O)c1ccc(C2OOC(c3ccc(C)cc3)OO2)cc1 (stereo not given) |  |  | Non-toxic |  |  | Not Active | Not Active |
| Cc1ccc(C2OOC(c3ccc(C=O)cc3)OO2)cc1 (stereo not given) |  |  | Non-toxic |  |  | Not Active | Not Active |
| CCc1ccc(C2OOC(c3ccc(COS(C)(=O)=O)cc3)OO2)cc1 (stereo not given) | >2.5 | 3.94 µM | Non-toxic | 4.99 µM | >3.2 |  |  |
| Cc1ccc(C2OOC(c3ccc(CNc4ccc(Br)cc4)cc3)OO2)cc1 (stereo not given) | >1.4 | 4.97 µM | Non-toxic | 7.69 µM | >2.2 |  |  |
| Cc1ccc(C2OOC(c3ccc(/C=N/CCc4ccccc4)cc3)OO2)cc1 (stereo not given) | >7.9 | 1.49 µM | Non-toxic | 1.54 µM | >8.2 |  |  |
| Cc1ccc(C2OOC(c3ccc(CNc4ccc(O)cc4)cc3)OO2)cc1 (stereo not given) | >1.8 | 7.11 µM | Non-toxic | 6.32 µM | >1.8 |  |  |
| Cc1ccc(C2OOC(c3ccc(CNc4ccc(N)cc4)cc3)OO2)cc1 (stereo not given) | >2.4 | 7.39 µM | Non-toxic | 5.28 µM | >1.7 |  |  |
| Cc1ccc(C2OOC(c3ccc(COS(C)(=O)=O)cc3)OO2)cc1 (stereo not given) | >1.7 | 8.18 µM | Non-toxic | 7.64 µM | >1.6 |  |  |
| Cc1ccc(C2OOC(c3ccc(CNc4ccc(Cl)cc4)cc3)OO2)cc1 (stereo not given) | >6.8 | 1.7 µM | Non-toxic | 1.79 µM | >7 |  |  |
| Cc1ccc(C2OOC(c3ccc(CNc4cccc5ccccc45)cc3)OO2)cc1 (stereo not given) |  |  | Non-toxic |  |  | Not Active | Not Active |
| Cc1ccc(C2OOC(c3ccc(CNc4ccccc4F)cc3)OO2)cc1 (stereo not given) | >6.6 | 1.83 µM | Non-toxic | 1.88 µM | >6.8 |  |  |
| Cc1ccc(C2OOC(c3ccc(CNc4cc(Cl)c(Cl)cc4Cl)cc3)OO2)cc1 (stereo not given) | >1.2 | 6.42 µM | Non-toxic | 8.57 µM | >1.6 |  |  |
| Cc1ccc(C2OOC(c3ccc(CNc4ccccc4S)cc3)OO2)cc1 (stereo not given) | >5.5 | 1.59 µM | Non-toxic | 2.19 µM | >7.6 |  |  |
| Cc1ccc(C2OOC(c3ccc(/C=N/C4CCCCC4)cc3)OO2)cc1 (stereo not given) | >6.8 | 1.85 µM | Non-toxic | 1.9 µM | >7 |  |  |

| Structure (SMILES) | Ratio IC50 [1] | IC50 (Plasmodium falciparum [2]; [5]) | Activity (Vero) | IC50 (Plasmodium falciparum [3]; [6]) | Ratio IC50 [4] | IC50 (Plasmodium falciparum [2]) | IC50 (Plasmodium falciparum [3]) |
| --- | --- | --- | --- | --- | --- | --- | --- |
| Cc1ccc(C2OOC(c3ccc(C(=O)NCCO)cc3)OO2)cc1 (stereo not given) |  |  | Non-toxic |  |  | Not Active | Not Active |
| CCc1ccc(NCc2ccc(C3OOC(c4ccc(C)cc4)OO3)cc2)cc1 (stereo not given) | >3.7 | 2.35 µM | Non-toxic | 3.32 µM | >5.2 |  |  |
| Cc1ccc(NCc2ccc(C3OOC(c4ccc(C)cc4)OO3)cc2)cc1 (stereo not given) |  |  | Non-toxic |  |  | Not Active | Not Active |
| Cc1ccc(C2OOC(c3ccc(C(=O)NCCCCCCCN)cc3)OO2)cc1 (stereo not given) | >2.2 | 4.66 µM | Non-toxic | 5.13 µM | >2.4 |  |  |
| Cc1ccc(C2OOC(c3ccc(/C=N\c4ccc(Br)cc4)cc3)OO2)cc1 (stereo not given) | >1.4 | 4.09 µM | Non-toxic | 7.95 µM | >2.6 |  |  |
| Cc1ccc(C2OOC(c3ccc(CNc4ccccc4C)cc3)OO2)cc1 (stereo not given) |  |  | Non-toxic |  |  | Not Active | Not Active |
| Cc1ccc(C2OOC(c3ccc(CNc4ccc(C(C)C)cc4)cc3)OO2)cc1 (stereo not given) | >4.9 | 3.2 µM | Non-toxic | 2.39 µM | >3.7 |  |  |
| Cc1ccc(C2OOC(c3ccc(C(=O)O)cc3)OO2)cc1 (stereo not given) | >1.5 | 9.26 µM | Non-toxic | 10.6 µM | >1.7 |  |  |
| Cc1ccc(C2OOC(c3ccc(C(=O)NC4CCCCC4)cc3)OO2)cc1 (stereo not given) | >2.8 | 2.86 µM | Non-toxic | 4.43 µM | >4.3 |  |  |
| Cc1ccc(C2OOC(c3ccc(CNCCc4ccccc4)cc3)OO2)cc1 (stereo not given) | >1.6 | 6.39 µM | Non-toxic | 7.67 µM | >1.9 |  |  |
| CCCNC(=O)c1ccc(C2OOC(c3ccc(C)cc3)OO2)cc1 (stereo not given) | >3.4 | 13.9 µM | Non-toxic | 8.73 µM | >1 |  |  |
| Cc1ccc(C2OOC(c3ccc(C(=O)NCCCNc4ccnc5cc(Cl)ccc45)cc3)OO2)cc1 (stereo not given) | >7.7 | 2.11 µM | Non-toxic | 1.19 µM | >4.3 |  |  |
| OCc1ccc(C2OOC(c3ccccc3)OO2)cc1 (stereo not given) | >5.6 | 1.82 µM | Non-toxic | 3.09 µM | >9.5 |  |  |
| Cc1ccccc1C1OOC(c2ccc(CO)cc2)OO1 (stereo not given) | >7.7 | 1.9 µM | Non-toxic | 2.15 µM | >8.7 |  |  |
| Cc1ccc(C2OOC(c3ccc(CNc4cccc(F)c4)cc3)OO2)cc1 (stereo not given) | >5.1 | 1.83 µM | Non-toxic | 2.46 µM | >6.8 |  |  |
| Cc1ccc(C2OOC(c3ccc(CNc4c(C)cccc4C)cc3)OO2)cc1 (stereo not given) | >8.2 | 1.45 µM | Non-toxic | 1.48 µM | >8.4 |  |  |
| Cc1ccc(C2OOC(c3ccc(CNc4ccccc4)cc3)OO2)cc1 (stereo not given) | >7.1 | 1.59 µM | Non-toxic | 1.84 µM | >8.2 |  |  |
| Cc1cccc(C2OOC(c3ccc(C=O)cc3)OO2)c1 (stereo not given) |  |  | Non-toxic |  |  | Not Active | Not Active |
| CCN(CC)CCCC(C)Nc1ccnc2cc(Cl)ccc12 (stereo not given) [CHLOROQUINE] |  |  | Non-toxic |  |  |  |  |
| CCc1ccc(C2OOC(c3ccc(C(=O)O)cc3)OO2)cc1 (stereo not given) |  |  | Non-toxic |  |  | Not Active | Not Active |
| Cc1ccc(C2OOC(c3ccc(CNc4cccc(Cl)c4)cc3)OO2)cc1 (stereo not given) |  |  | Non-toxic |  |  | Not Active | Not Active |
| Cc1ccc(C2OOC(c3ccc(C(=O)NCCCO)cc3)OO2)cc1 (stereo not given) |  |  | Non-toxic |  |  | Not Active | Not Active |
| Cc1ccc(C2OOC(c3ccc(C(=O)NCCCCCCO)cc3)OO2)cc1 (stereo not given) |  |  | Non-toxic |  |  | Not Active | Not Active |
| Cc1ccccc1C1OOC(c2ccc(C=O)cc2)OO1 (stereo not given) |  |  | Non-toxic |  |  | Not Active | Not Active |
| CCCCCNC(=O)c1ccc(C2OOC(c3ccc(CC)cc3)OO2)cc1 (stereo not given) |  |  | Non-toxic |  |  | Not Active | Not Active |
